Source: ChEMBL document CHEMBL1127626, “Synthesis and molecular modeling of 1-phenyl-1,2,3,4-tetrahydroisoquinolines and related 5,6,8,9-tetrahydro-13bH-dibenzo[a,h]quinolizines as D1 dopamine antagonists” (J Med Chem, 1994)
“And” between values parts separate entries of the source, which are not always exact repeats. Equal entries are not always repeated.

Legend:
[1] = molecular target: Dopamine receptors; D1 & D2 (Rattus norvegicus) (UniProt P18901+P61169); assay: Selectivity for D1 receptor was determined as the ratio of Ki (D2) to that of Ki (D1); format: protein assay
In short: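 D2 used 0.02 nM [3H]spiperone with 50 nM ketanserin; D1 used 0.25 nM [3H]SCH23390. IC50 from Hill plot linear regression, converted to Ki via Cheng-Prusoff.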

D(1A) dopamine receptor [2] = molecular target: T1, D(1A) dopamine receptor (Rattus norvegicus, UniProt P18901); assay: Binding affinity against dopamine receptor D1
T1 sequence (P18901 whole entry): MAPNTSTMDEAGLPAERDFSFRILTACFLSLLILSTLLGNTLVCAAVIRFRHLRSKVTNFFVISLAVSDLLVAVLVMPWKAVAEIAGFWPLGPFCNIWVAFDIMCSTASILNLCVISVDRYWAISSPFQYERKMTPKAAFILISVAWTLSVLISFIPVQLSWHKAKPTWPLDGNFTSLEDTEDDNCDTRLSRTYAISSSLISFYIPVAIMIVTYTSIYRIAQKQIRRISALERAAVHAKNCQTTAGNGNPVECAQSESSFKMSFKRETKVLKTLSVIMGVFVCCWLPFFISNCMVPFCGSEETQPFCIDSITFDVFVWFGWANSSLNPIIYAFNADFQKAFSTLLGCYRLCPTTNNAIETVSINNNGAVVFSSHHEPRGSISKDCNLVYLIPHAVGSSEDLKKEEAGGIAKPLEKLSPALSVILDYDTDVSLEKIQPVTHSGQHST

D(2) dopamine receptor [3] = molecular target: T2, D(2) dopamine receptor (Rattus norvegicus, UniProt P61169); assay: Binding affinity towards dopamine […] receptor using [3H]spiperone was determined in rat striatal membranes; format: cell membranes, Striatum, Membrane
T2 sequence (P61169 whole entry): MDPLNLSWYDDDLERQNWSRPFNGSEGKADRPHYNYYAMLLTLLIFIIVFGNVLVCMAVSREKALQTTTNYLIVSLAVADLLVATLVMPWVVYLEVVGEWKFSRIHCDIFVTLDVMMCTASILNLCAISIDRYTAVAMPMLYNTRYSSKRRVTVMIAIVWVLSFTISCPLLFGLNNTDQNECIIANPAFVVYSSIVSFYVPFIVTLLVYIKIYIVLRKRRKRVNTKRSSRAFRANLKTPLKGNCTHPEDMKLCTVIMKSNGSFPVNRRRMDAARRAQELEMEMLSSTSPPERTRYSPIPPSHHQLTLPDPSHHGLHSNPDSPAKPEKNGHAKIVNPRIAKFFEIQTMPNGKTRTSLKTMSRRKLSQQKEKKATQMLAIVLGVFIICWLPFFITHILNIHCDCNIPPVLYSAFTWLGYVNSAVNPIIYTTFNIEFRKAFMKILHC

D(1A) dopamine receptor [4] = molecular target: T1, D(1A) dopamine receptor; assay: Binding affinity towards dopamine receptor D1 using [3H]SCH-23390 was determined in rat striatal membranes; format: cell membranes, Striatum, Membrane
D(2) dopamine receptor [5] = molecular target: T2, D(2) dopamine receptor; assay: Binding affinity against dopamine (D2) receptor
In short: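 Competition with 0.02 nM [3H]spiperone plus 50 nM ketanserin to mask 5-HT2 sites; chlorpromazine defines nonspecific. 37 °C 15 min, glass-fiber filtration. IC50 from Hill plot linear regression, Ki by Cheng-Prusoff; mean ± SEM.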

Compound	Ratio [1]	Ki (D(1A) dopamine receptor [2])	Ki (D(2) dopamine receptor [3]) [nM]	Ki (D(1A) dopamine receptor [4]) [nM]	Ki (D(2) dopamine receptor [5]) [nM]	Log Ki (D(1A) dopamine receptor [2])
Oc1cc2c(cc1Cl)CNCC2c1ccccc1 (racemic)	6.4	282 nM	–	–	–	–
Oc1cc2c(cc1Cl)CCN1CCc3ccccc3C21 (racemic)	–	417 nM	> 5000	830	–	–
Oc1cc2c(cc1Cl)CCNC2c1ccccc1 (racemic)	35.4	141 nM	–	743	3720	–
CN1Cc2cc(Cl)c(O)cc2C(c2ccccc2)C1 (racemic)	3	178 nM and 87.1 nM	–	–	–	–
CN1CCc2cc(O)ccc2[C@H]1c1ccccc1	–	> 10000 nM	> 5000	> 5000	–	–
CCCN1CCc2cc(Cl)c(O)cc2C1c1ccccc1 (racemic)	10.6	178 nM	–	179	1910	–
Oc1cc2c(cc1O)C1c3ccccc3CCN1CC2 (racemic)	–	1380 nM	> 5000	2700	–	–

Other lines, results leading:

Ratio [1]	Ki (D(1A) dopamine receptor [2])	Ki (D(2) dopamine receptor [3]) [nM]	Ki (D(1A) dopamine receptor [4]) [nM]	Ki (D(2) dopamine receptor [5]) [nM]	Log Ki (D(1A) dopamine receptor [2])	Compound
–	> 10000 nM	> 5000	> 5000	–	–	CN1CCc2ccc(O)cc2C1c1ccccc1 (racemic)
–	8.32 nM	> 5000	> 5000	–	–	CN1CCc2cc(Br)c(O)cc2[C@H]1c1ccccc1
5.39	–	–	–	–	–	CN1CCc2cc(Cl)c(O)cc2C1Cc1ccccc1 (racemic)
157	8.32 nM	1300	8.3	1320	–	CN1CCc2cc(Br)c(O)cc2[C@@H]1c1ccccc1
206	9.12 nM	–	–	–	-8.04	CN1CCc2cc(Cl)c(O)cc2[C@@H]1c1ccccc1
1.27	186 nM	290	370	295	–	CN1CCc2cc(O)c(O)cc2C1c1ccccc1 (racemic)
–	141 nM	> 3000	138	–	–	CN1Cc2ccccc2C2c3cc(O)c(Br)cc3CCC21 (racemic)
43.4	6.61 nM	–	–	19500	–	CN1CCc2cc(Cl)c(O)cc2[C@H]1c1ccccc1
